Data reported in ChEMBL document CHEMBL5046272, “Discovery of Potent, Selective, and In Vivo Efficacious AKT Kinase Protein Degraders via Structure-Activity Relationship Studies” (J Med Chem, 2022).
Active and inactive are the calls of the source. No cut-off for these calls is given here.

How the values were obtained:
[1] = Drug exposure in Swiss albino mouse plasma at 75 mg/kg, ip administered as single dose measured upto 12 hrs by LC-MS/MS analysis; assay type: ADME, organism-based; details: in vivo
Outline: (§1)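 Male Swiss Albino mice, single IP dose of HCl salt in 5% DMA/5% Solutol HS-15/90% normal saline. Plasma (~60 μL) drawn from three mice per time point at 0.5, 1, 2, 4, 8 and 12 h. Samples were held below −70 °C and quantified by LC–MS/MS (LLOQ 10.18 ng/mL). Parameters come from non-compartmental analysis of mean concentrations.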

[2] = Toxicity in immunocompromised NU/J mouse xenografted with human PC-3 cells assessed as body weight loss at 75 mg/kg, ip administered once daily for 22 days; assay type: organism-based; details: in vivo, 528 h, time 22 day
Outline: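 Male NU/J nude mice, 6 weeks old, engrafted with PC-3 cells. Randomized at ~100 mm³ tumors to vehicle (n = 6) or 75 mg/kg IP once daily (n = 7) for 22 days. Body weight compared at study start and end. Unblinded.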

[3] = Tmax in Swiss albino mouse at 75 mg/kg, ip administered as single dose measured upto 12 hrs by LC-MS/MS analysis; assay type: ADME, organism-based; details: in vivo; outline: as §1
[4] = AUC in Swiss albino mouse at 75 mg/kg, ip administered as single dose measured upto 12 hrs post injection by LC-MS/MS analysis; assay type: ADME, organism-based; design: route intraperitoneal, dose 75 mg/kg, time <=12; details: in vivo; outline: as §1
MDA-MB-468 = assay: Antiproliferative activity against human MDA-MB-468 cells assessed as cell growth by measured after 5 days by IncuCyte zoom live cell analysis; assay type: functional; details: MDA-MB-468, 120 h, time 5 day
Outline: (§2)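 Cells grown in DMEM with 10% FBS at 37 °C, 5% CO₂. Seeded at 1–3 × 10³ cells/well in triplicate with serial compound dilutions for 5 days. Growth was taken as confluence from IncuCyte phase-contrast images of live cells. Three independent experiments.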

PC-3 = assay: Antiproliferative activity against human PC-3 cells assessed as inhibition of cell growth measured after 5 days by IncuCyte zoom live cell analysis; assay type: functional; details: PC-3, 120 h, time 5 day; outline: as §2
BT-474 = assay: Inhibition of colony formation in human BT-474 cells at 0.1 to 10 uM incubated for 14 days by replacing culture medium for every 2 days by crystal violet staining based assay; assay type: functional, cell-based; details: dose 0.1-10 µM, time 14.0 day
Outline: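 BT474 cells cultured 14 days with compound. Medium plus compound was replaced every 2 days. Viable cells were then stained with 0.5% crystal violet.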

[5] = Cmax in Swiss albino mouse at 75 mg/kg, ip administered as single dose measured upto 12 hrs by LC-MS/MS analysis; assay type: ADME, organism-based; design: route intraperitoneal, dose 75 mg/kg, time <=12; details: in vivo; outline: as §1

Activity [1]: 3.7 µM
Tmax [3]: 2 h
AUC [4]: 63600 ng·h/mL
GI50 (MDA-MB-468): 1000 nM
GI50 (PC-3): 800 nM
Cmax [5]: 7 µM
Compound: Cc1ncsc1-c1ccc(CNC(=O)[C@@H]2C[C@@H](O)CN2C(=O)[C@@H](NC(=O)CCCCCCCCCCC(=O)N2CCN(CC[C@H](NC(=O)C3(N)CCN(c4ncnc5[nH]ccc45)CC3)c3ccc(Cl)cc3)CC2)C(C)(C)C)cc1
Activity [2]: Non-Toxic
inhibition (BT-474): Active
